Holding throughout (assay type): functional
The nature of experiment [1]: Antioxidant activity against bovine serum albumin oxidation after 60 mins. The procedure, abridged: (§1)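 BSA (10 mg/mL) oxidised with H2O2 (1.0 mM) and FeSO4 (0.5 mM) in the presence of sample; shaken 10 min, then TCA (10.0%) precipitation at 4 °C. Pellet derivatised with DNPH (10 mM) in 2 N HCl for 1 h at room temperature, reprecipitated with cold TCA, washed, and dissolved in 6 M guanidine-HCl (pH 6.5). Protein carbonyl formation was measured.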

Experiment [2] can be described thus: Antioxidant activity against lipid peroxidation assessed as TBARS production using rape seed oil after 60 mins. The procedure, abridged: (§2)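 Rape seed oil emulsified with Tween-40 in Tris-HCl (0.2 M, pH 7.4). Test compound added at final 37.5, 75.0, 125.0 or 250.0 µM, then tubes held in a boiling water bath for 30 min. Absorbance read at 532 nm. Lipid peroxidation inhibition is given as percent versus a blank without compound. Triplicate.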

Experiment [3] deals with Radical scavenging activity. Briefly: Antioxidant activity assessed as DPPH radical scavenging activity. The method, boiled down:
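DPPH absorbance at 515 nm read at 30 min against a blank. Compounds tested at 37.5, 75, 125 and 250 µM in triplicate, with Trolox as standard. IC50 is the concentration giving 50% inhibition of absorbance, taken from the plotted curves.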
(In general: The DPPH test is a chemical assay of radical scavenging.)

A short description of experiment [4]: Antioxidant activity against pentose 2-deoxyribose oxidation at 250 uM after 60 mins by TBA method. The method, boiled down: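 Deoxyribose assay in KH2PO4/KOH (10.0 mM, pH 7.4) with H2O2, EDTA, FeCl3 and ascorbic acid (each 100.0 µM) plus 2-deoxyribose (2.8 mM). Compound at final 37.5–250.0 µM, incubated at 37 °C for 1 h. TBA/TCA added, heated at 90 °C for 30 min, read at 532 nm. Result is percent antioxidant capacity versus blank. Triplicate.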

A short description of experiment [5]: Antioxidant activity against bovine serum albumin oxidation at 37.5 uM after 60 mins. The method, boiled down: as §1
Experiment [6] can be described thus: Antioxidant activity against lipid peroxidation assessed as TBARS production using rape seed oil at 250 uM after 60 mins. The method, boiled down: as §2

This note sets out measurements from ChEMBL document CHEMBL1287805, “abeo-abietanes from Teucrium polium roots as protective factors against oxidative stress” (Bioorg Med Chem, 2010).

The source made the active and inactive calls. The calls are words filed in the database; no cut-off is given here.

For the compound `Cc1cc2c(O)c3c(c(O)c2o1)[C@@]1(C)CC[C@H]2C[C@@]2(C)[C@@H]1CC3=O`, the Activity entry in experiment [1] and in experiment [2] was “Dose-dependent effect” throughout. For the same compound, the IC50 in experiment [3] was found to be 130 µM. In experiment [4], this compound showed an inhibition of 50%.
Regarding `C[C@]12CC[C@H]3C[C@@]3(C)C1=C(O)C(=O)c1c2c(O)c2oc(CO)cc2c1O`, the Activity entry in experiment [1] and in experiment [2] was “Dose-dependent effect” throughout. The IC50 in experiment [3] came to 101 µM. Also, the inhibition result in experiment [4] was “inactive”.
On to `C[C@H]1Cc2c(O)c3c(c(O)c2O1)[C@@]1(C)CCC(=O)C(C)(C)C1=C(O)C3=O` [TEUVINCENONE A], for which the Activity result in experiment [1] and in experiment [2] was “Dose-dependent effect” throughout. Also, the IC50 in experiment [3] turned out to be 63 µM. In experiment [4], this compound gave an inhibition of 50%.
Turning to `Cc1cc2c(O)c3c(c(O)c2o1)[C@@]1(C)CCCC(C)(C)C1=C(O)C3=O`, the Activity result in experiment [1] and in experiment [2] was “Dose-dependent effect” in each case. In experiment [3], the IC50 worked out at 76 µM. In addition, the inhibition entry in experiment [4] was “inactive”.
As to `C[C@H]1Cc2c(O)c3c(c(O)c2O1)[C@@]1(C)CCCC(C)(C)C1=C(O)C3=O` [TEUVINCENONE B], the Activity entry in experiment [1] and in experiment [2] was “Dose-dependent effect” each time. Moreover, the IC50 in experiment [3] is 55 µM. This compound came in with an inhibition in experiment [4] of 50%.
On to `C[C@H]1Cc2c(O)c3c(c(O)c2O1)[C@@]1(C)CC[C@H]2C[C@@]2(C)[C@@H]1CC3=O` [TEUVINCENONE D], for which the Activity result in experiment [1] and in experiment [2] was “Dose-dependent effect” in each case. For the same compound, the IC50 in experiment [3] stood at 111 µM. Further, the inhibition in experiment [4] amounted to 50%.
`Cc1cc2c(O)c3c(c(O)c2o1)[C@@]1(C)CCC(=O)C(C)(C)C1=C(O)C3=O`: the Activity entry in experiment [1] and in experiment [2] was “Dose-dependent effect” each time. In addition, in experiment [3], the IC50 was 64 µM. The compound further came in with an inhibition in experiment [4] of 50%.
In the case of `C[C@H]1Cc2c(O)c3c(c(O)c2O1)[C@@]1(C)CC[C@H]2C[C@@]2(C)C1=C(O)C3=O` [TEUVINCENONE C], the Activity result in experiment [1] and in experiment [2] was “Dose-dependent effect” throughout. In experiment [3], the IC50 came out at 97 µM. Also, in experiment [4], the inhibition worked out at 50%.
Regarding `CC1(C)CCC[C@@]2(C)C1=C(O)C(=O)c1c2c(O)c2oc(CO)cc2c1O`, the Activity entry in experiment [1] and in experiment [2] was “Dose-dependent effect” each time. Also, the IC50 in experiment [3] was determined as 120 µM. The same compound came in with an inhibition in experiment [4] of 50%.
For the compound `CC1(C)CCC[C@@]2(C)C1=C(O)C(=O)c1c(O)c3c(c(O)c12)O[C@@H](CO)C3` [VILLOSIN C], the Activity result in experiment [1] and in experiment [2] was “Dose-dependent effect” each time. In addition, in experiment [3], the IC50 stood at 86 µM. In addition, in experiment [4], the inhibition was determined as 50%.
For the compound `C[C@@H]1Oc2c(O)c3c(c(O)c2[C@H]1O)C(=O)C(O)=C1[C@]3(C)CC[C@H]2C[C@@]12C`, the Activity result in experiment [1] and in experiment [2] was “Dose-dependent effect” each time. Also, in experiment [3], the IC50 was found to be 84 µM. This compound also displayed an inhibition in experiment [4] of 50%.
Consider `Cc1cc2c(O)c3c(c(O)c2o1)[C@@]1(C)CC[C@H]2C[C@@]2(C)C1=C(O)C3=O`, for which the Activity result in experiment [1] and in experiment [2] was “Dose-dependent effect” throughout. In addition, the inhibition in experiment [5] was 31%; in experiment [6] it was 76.9%. Moreover, the IC50 in experiment [3] came out at 55 µM. The inhibition result in experiment [4] was “inactive”.
With `C[C@@H]1Oc2c(O)c3c(c(O)c2[C@H]1O)C(=O)C(O)=C1C(C)(C)CCC[C@@]13C`, the Activity result in experiment [1] and in experiment [2] was “Dose-dependent effect” throughout. Further, the IC50 in experiment [3] is 71 µM. Also, the inhibition in experiment [4] stood at 50%.
Regarding `Cc1c(C)c2c(c(C)c1O)CCC(C)(C(=O)O)O2` (stereo not given) [TROLOX], in experiment [3], the IC50 was 24 µM.

Usually IC50 stands for the concentration that gives 50% inhibition. The term inhibition denotes the percentage by which the read-out fell short of the control.
